In brackets after ≈: the same amount, converted by molar mass.
How the values were obtained:
Type in all cases: functional
[1] = Concentration required to cause a microscopically detectable alteration of normal ESM cell morphology.; conditions: Homo sapiens
[2] = Concentration required to reduce HSV-1 thymidine kinase deficient (TK-)(VMW 1837) induced cytopathogenicity in by 50% ESM(embryonic skin muscle) cell cultures.; conditions: Homo sapiens
In short: (§1)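 Embryonic skin muscle (ESM) cell cultures were infected at a virus input of 100 CCID50, where 1 CCID50 is the infective dose for 50% of cultures. Endpoint: concentration reducing virus-induced cytopathogenicity by 50%.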

[3] = Concentration required to reduce HSV-1(KOS) induced cytopathogenicity by 50% in ESM(embryonic skin muscle) cell cultures.; conditions: Homo sapiens; in short: as §1
[4] = Concentration required to reduce HSV-2(G) induced cytopathogenicity by 50% in ESM(embryonic skin muscle) cell cultures.; conditions: Homo sapiens; in short: as §1
[5] = Concentration required to reduce vaccinia virus(VV) induced cytopathogenicity by 50% in ESM(embryonic skin muscle) cell cultures.; conditions: Homo sapiens; in short: as §1
[6] = Concentration required to reduce vesicular stomatitis virus(VSV) induced cytopathogenicity by 50% in ESM(embryonic skin muscle) cell cultures.; conditions: Homo sapiens; in short: as §1
HEL [7] = assay: Concentration required to reduce human embryonic lung (HEL) cell growth by 50%.; conditions: read-out: MCC
HEL [8] = assay: Concentration required to reduce CMV(AD-169) plaque formation by 50% in human embryonic lung (HEL) cell cultures.
In short: (§2)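 Human embryonic lung (HEL) cell cultures were infected with 20 or 100 plaque forming units of CMV, as specified per column. Endpoint: concentration reducing plaque formation by 50%.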

HEL [9] = assay: Concentration required to reduce CMV(Davis) plaque formation by 50% at 20 plaque forming units(PFU) in human embryonic lung (HEL) cell cultures.; in short: as §2
HEL [10] = assay: Concentration required to reduce CMV (Davis) plaque formation by 50% at 100 plaque forming units(PFU) in human embryonic lung (HEL) cell cultures.; in short: as §2
HEL [11] = assay: Concentration required to reduce VZV-07/1-TK- plaque formation by 50% in human embryonic lung (HEL) cell cultures.
HEL [12] = assay: Concentration required to reduce varicella zoster virus(VZV)OKA plaque formation by 50% at 20 plaque forming units(PFU) in human embryonic lung (HEL) cell cultures.
HEL [13] = assay: Concentration required to reduce varicella zoster virus (VZV)YS-TK-PFU plaque formation by 50% in human embryonic lung (HEL) cell cultures.
[14] = Concentration required to reduce HSV-1 thymidine kinase deficient (TK-)(B2006) induced cytopathogenicity by 50% in ESM(embryonic skin muscle) cell cultures.; conditions: Homo sapiens; in short: as §1
HEL [15] = assay: Concentration required to reduce VZV-YS/R-TK- plaque formation by 50% in human embryonic lung (HEL) cell cultures.

Structure (SMILES) | MCC [1] [µg/mL] | MIC [2] [mg/L] | MIC [3] [mg/L] | MIC [4] [mg/L] | MIC [5] [mg/L] | MIC [6] [mg/L] | CC50 (50% cell growth inhibitory concentration) (HEL [7]) [mg/L] | MIC (HEL [8]) [mg/L] | MIC (HEL [9]) [mg/L] | MIC (HEL [10]) [mg/L] | MIC (HEL [11]) [mg/L] | MIC (HEL [12]) [mg/L] | MIC (HEL [13]) [mg/L] | MIC [14] [mg/L] | MIC (HEL [15]) [mg/L]
Nc1ncnc2c1ncn2[C@H]1C[C@@H](O)[C@@H](O)C1 | > 400 | 100 (≈ 425 µM) | > 200 | > 200 | > 100 | > 200 | 110 (≈ 468 µM) | 200 (≈ 850 µM) | 200 (≈ 850 µM) | 200 (≈ 850 µM) | 24 (≈ 102 µM) | 24 (≈ 102 µM) | 25 (≈ 106 µM) | 70 (≈ 298 µM) | 47 (≈ 200 µM)
NC(=O)c1ncn([C@@H]2O[C@H](CO)[C@@H](O)[C@H]2O)n1 [RIBAVIRIN] | > 400 | 40 (≈ 164 µM) | > 400 | > 400 | 70 (≈ 287 µM) | 150 (≈ 614 µM) | – | – | – | – | – | – | – | 300 (≈ 1230 µM) | –
O=c1[nH]c(=O)n([C@H]2C[C@H](O)[C@@H](CO)O2)cc1/C=C/Br [BRIVUDINE] | > 400 | 10 (≈ 30 µM) | 0.07 (≈ 0.21 µM) | 10 (≈ 30 µM) | 1 (≈ 3 µM) | > 400 | – | – | – | – | > 10 | 0.001 (≈ 0.003 µM) | 0.0007 (≈ 0.0021 µM) | 100 (≈ 300 µM) | > 10
Nc1nc2c(ncn2COC(CO)CO)c(=O)[nH]1 [GANCICLOVIR] | – | – | – | – | – | – | – | – | 0.8 (≈ 3.13 µM) | 0.3 (≈ 1.18 µM) | – | 3 (≈ 11.8 µM) | – | – | –
Nc1nc(O)c2ncn([C@H]3C[C@@H](O)[C@@H](O)C3)c2n1 | > 400 | 150 (≈ 597 µM) | 300 (≈ 1190 µM) | 300 (≈ 1190 µM) | 300 (≈ 1190 µM) | > 400 | 196 (≈ 780 µM) | 250 (≈ 995 µM) | 270 (≈ 1070 µM) | 250 (≈ 995 µM) | 164 (≈ 653 µM) | 90 (≈ 358 µM) | 91 (≈ 362 µM) | 300 (≈ 1190 µM) | 192 (≈ 764 µM)
Nc1nc(N)c2ncn([C@H]3C[C@@H](O)[C@@H](O)C3)c2n1 | > 400 | 150 (≈ 599 µM) | > 200 | 200 (≈ 799 µM) | > 150 | > 200 | 139 (≈ 555 µM) | 70 (≈ 280 µM) | 70 (≈ 280 µM) | 70 (≈ 280 µM) | 70 (≈ 280 µM) | 70 (≈ 280 µM) | 200 (≈ 799 µM) | 100 (≈ 400 µM) | 89 (≈ 356 µM)

From ChEMBL document CHEMBL1126074, “(+-)-carbocyclic 5'-nor-2'-deoxyguanosine and related purine derivatives: synthesis and antiviral properties” (1992)
